Source: ChEMBL document CHEMBL1121744, “Synthesis and antihypertensive activity of a series of 8-substituted 1-oxa-3,8-diazaspiro[4.5]decan-2-ones” (J Med Chem, 1981)
Activity calls are given as the source filed them. The calls are words filed in the database; no cut-off is given here.

Assays:
Rattus norvegicus [1] = test: The antihypertensive activity as percentage fall in systolic blood pressure in spontaneously hypertensive rats after a period of 2 hr for a dose of 25 mg/kg po; NS=Not significant; format: functional, organism-based; parameters: dose 25 mg/kg; details: Artery
Summary of the method: (§1)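 Male Okamoto-Aoki SHR, trained, in groups of four matched for mean systolic pressure; one group per run received water vehicle. Oral dosing in water (0.1 mL per 10 g) on two consecutive mornings. After the day-2 dose, rats were restrained at 30.0 ± 1.0 °C. Systolic pressure was read by tail cuff (inflated to 300 mmHg, first pulse) at 1–4 h. % fall is versus the untreated control group, by 1-tail t test (p ≤ 0.05).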

Rattus norvegicus [2] = test: The antihypertensive activity as percentage fall in systolic blood pressure in spontaneously hypertensive rats after a period of 1 hr for a dose of 25 mg/kg po; format: functional, Artery; summary of the method: as §1
Canis familiaris [3] = test: Change in mean arterial pressure in anesthetized dogs for a dose of 0.01 mg/kg; format: functional, Canis lupus familiaris, Artery
Summary of the method: (§2)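 Dogs anesthetized with sodium pentobarbital (35 mg/kg iv), femoral artery cannulated for pressure, ECG-triggered heart rate, femoral vein for dosing. Rising iv doses were given 90 min apart, and each dose is the full dose, not cumulative. Value is the maximal mean arterial pressure change 10–15 min after each dose, two dogs per compound, ±3 mmHg. Saline served as control.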

Canis familiaris [4] = test: Percent inhibition of the pressor responses to 0.75 ug/kg iv norepinephrine in pentobarbital-anesthetized dogs for a dose of 3.16 mg/kg; format: functional; details: Canis lupus familiaris
Summary of the method: (§3)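 Pentobarbital-anesthetized dogs (35 mg/kg iv) with femoral arterial pressure recording. Epinephrine (1 μg/kg), norepinephrine (0.75 μg/kg) and phenylephrine (7.5 μg/kg) iv challenges were given about every 10 min before and after rising iv test doses, which were spaced 90 min apart. Value is % inhibition of the pressor response.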

[5] = biological target: T1, Adrenergic receptor alpha-1 (Rattus norvegicus, UniProt P15823+P23944+P43140); test: Antagonistic potency of compound for Alpha-1 adrenergic receptor; format: functional
T1 sequence (P15823 whole entry): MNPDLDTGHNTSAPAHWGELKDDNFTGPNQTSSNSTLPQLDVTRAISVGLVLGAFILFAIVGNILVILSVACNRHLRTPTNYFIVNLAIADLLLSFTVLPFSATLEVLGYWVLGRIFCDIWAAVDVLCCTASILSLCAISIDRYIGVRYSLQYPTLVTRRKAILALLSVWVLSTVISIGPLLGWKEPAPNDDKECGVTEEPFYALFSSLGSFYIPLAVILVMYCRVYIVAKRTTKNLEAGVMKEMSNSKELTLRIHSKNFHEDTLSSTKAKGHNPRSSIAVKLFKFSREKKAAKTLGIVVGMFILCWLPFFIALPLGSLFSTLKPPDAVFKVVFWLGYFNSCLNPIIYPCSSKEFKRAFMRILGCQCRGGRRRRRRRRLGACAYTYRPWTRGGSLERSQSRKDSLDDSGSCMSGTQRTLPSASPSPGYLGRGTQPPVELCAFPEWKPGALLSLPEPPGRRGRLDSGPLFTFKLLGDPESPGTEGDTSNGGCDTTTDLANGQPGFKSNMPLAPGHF
T1 sequence (P23944 whole entry): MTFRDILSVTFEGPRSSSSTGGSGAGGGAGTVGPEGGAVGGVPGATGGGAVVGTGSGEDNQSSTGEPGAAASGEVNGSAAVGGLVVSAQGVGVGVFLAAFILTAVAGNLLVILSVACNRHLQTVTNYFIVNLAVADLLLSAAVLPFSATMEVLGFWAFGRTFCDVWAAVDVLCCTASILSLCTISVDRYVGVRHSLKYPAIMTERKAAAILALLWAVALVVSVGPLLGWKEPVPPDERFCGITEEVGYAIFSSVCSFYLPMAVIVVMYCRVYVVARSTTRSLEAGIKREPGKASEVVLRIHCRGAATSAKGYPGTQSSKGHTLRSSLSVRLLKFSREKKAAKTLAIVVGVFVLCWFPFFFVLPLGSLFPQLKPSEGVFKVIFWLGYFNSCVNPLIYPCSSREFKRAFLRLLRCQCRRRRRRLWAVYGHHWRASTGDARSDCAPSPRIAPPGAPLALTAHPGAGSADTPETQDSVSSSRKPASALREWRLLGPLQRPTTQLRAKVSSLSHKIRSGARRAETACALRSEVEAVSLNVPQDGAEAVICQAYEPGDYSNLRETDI
T1 sequence (P43140 whole entry): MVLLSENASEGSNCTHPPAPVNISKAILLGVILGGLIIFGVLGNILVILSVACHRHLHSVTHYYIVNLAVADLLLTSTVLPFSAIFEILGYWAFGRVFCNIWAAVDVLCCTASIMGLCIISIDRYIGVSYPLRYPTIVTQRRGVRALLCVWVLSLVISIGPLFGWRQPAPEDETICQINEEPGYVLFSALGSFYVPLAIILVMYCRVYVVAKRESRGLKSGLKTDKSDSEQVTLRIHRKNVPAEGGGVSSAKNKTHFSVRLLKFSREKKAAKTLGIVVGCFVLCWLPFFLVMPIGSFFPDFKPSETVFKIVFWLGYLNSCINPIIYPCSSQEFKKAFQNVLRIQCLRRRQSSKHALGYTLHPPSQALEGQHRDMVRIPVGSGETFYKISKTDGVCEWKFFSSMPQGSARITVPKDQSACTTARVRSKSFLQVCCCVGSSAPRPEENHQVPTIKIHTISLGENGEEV

Canis familiaris [6] = test: Percent inhibition of the pressor responses to 0.75 ug/kg iv norepinephrine in pentobarbital-anesthetized dogs for a dose of 1 mg/kg; format: functional; details: Canis lupus familiaris; summary of the method: as §3
Canis familiaris [7] = test: Change in mean arterial pressure in anesthetized dogs for a dose of 3.16 mg/kg; format: functional, Canis lupus familiaris, Artery; summary of the method: as §2
Rattus norvegicus [8] = test: The antihypertensive activity as percentage fall in systolic blood pressure in spontaneously hypertensive rats after a period of 4 hr for a dose of 25 mg/kg po; NS=Not significant; format: functional, organism-based; parameters: dose 25 mg/kg; details: Artery; summary of the method: as §1
Rattus norvegicus [9] = test: The antihypertensive activity as percentage fall in systolic blood pressure in spontaneously hypertensive rats after a period of 3 hr for a dose of 25 mg/kg po; format: functional, Artery; summary of the method: as §1
Canis familiaris [10] = test: Change in mean arterial pressure in anesthetized dogs for a dose of 0.316 mg/kg; format: functional, Canis lupus familiaris, Artery; summary of the method: as §2
Canis familiaris [11] = test: Percent inhibition of the pressor responses to 7.5 ug/kg iv phenylephrine in pentobarbital-anesthetized dogs for a dose of 10 mg/kg; format: functional; details: Canis lupus familiaris; summary of the method: as §3
Rattus norvegicus [12] = test: The antihypertensive activity as percentage fall in systolic blood pressure in spontaneously hypertensive rats after a period of 1 hr for a dose of […]; format: functional, Artery
Summary of the method: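 Male Okamoto-Aoki SHR, trained, in groups of four matched for systolic pressure, with a concurrent vehicle control group. Oral dosing on two consecutive mornings, in water as solution or suspension at 0.1 mL/10 g. On day 2 rats were restrained at 30.0 ± 1.0 °C. Tail-cuff systolic pressure, four traces per rat, read at each hour. Per cent fall versus control; 1-tail t test, p ≤ 0.05.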

Canis familiaris [13] = test: Percent inhibition of the pressor responses to 1 ug/kg iv Epinephrine in pentobarbital-anesthetized dogs for a dose of 0.1 mg/kg; format: functional; details: Canis lupus familiaris
Summary of the method: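 Dogs anesthetized with sodium pentobarbital 35 mg/kg iv; femoral artery cannulated for blood pressure, femoral vein for dosing. Epinephrine 1 μg/kg iv given at about 10-min intervals before and after increasing test doses. Test doses given iv at 90-min intervals. Result is per cent inhibition of the pressor response.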

SMILES	Decrease in blood pressure (Rattus norvegicus [1])	Decrease in blood pressure (Rattus norvegicus [2]) [%]	MAP (Canis familiaris [3]) [mmHg]	inhibition in vivo at 3.16 mg/kg (Canis familiaris [4]) [%]	pA2 [5]	inhibition in vivo at 1 mg/kg (Canis familiaris [6]) [%]	MAP (Canis familiaris [7]) [mmHg]	Decrease in blood pressure (Rattus norvegicus [8])	Decrease in blood pressure (Rattus norvegicus [9]) [%]	MAP (Canis familiaris [10]) [mmHg]	inhibition in vivo at 10 mg/kg (Canis familiaris [11]) [%]	Decrease in blood pressure (Rattus norvegicus [12]) [%]	inhibition in vivo at 0.1 mg/kg (Canis familiaris [13]) [%]
CN1CC2(CCN(CC(O)C3COc4ccccc4O3)CC2)OC1=O (centres undefined)	inactive	27	4	69	4.5	60	-18	inactive	15	0	–	–	–
O=C1NCC2(CCN(CCc3c[nH]c4ccccc34)CC2)O1	–	–	–	–	5.5	–	–	–	–	–	100	14	> 100
